# Data from ChEMBL document CHEMBL1137134, “Novel thiophenes and analogues with anthelmintic activity against Haemonchus contortus” (Bioorg Med Chem Lett, 2004).
# Key:
# Format in all cases: functional, organism-based
# Haemonchus contortus [1] = assay: In vitro anthelmintic activity against Haemonchus contortus after 24 hr of incubation using larval mobility assay; NA denotes <50% inhibition of […] at 100 ppm
# How it was run: (§1)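 H. contortus L3 larvae (30–40/well) exposed to compound at 27 °C for 2 or 24 h, then moved to an insert with a 40 µm nylon mesh under 2% low melt agar. After a further 4 h, larvae that migrated through the barrier were counted. EC50 from 2-fold serial dilutions, 200 to 0.2 µM. Primary screen at 100 ppm, 24 h; >50% motility inhibition counted as active.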
# Haemonchus contortus [2] = assay: In vitro anthelmintic activity against Haemonchus contortus after 2 hr of incubation using larval mobility assay
# How it was run: (§2)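 L3 larvae (30–40/well) incubated with compound at 27 °C for 2 or 24 h, then moved to an insert whose wells have a nylon mesh (40 µm pores) under 2% low-melt agar. After 4 h more, larvae that migrated through the barrier were counted. Primary screen at 100 ppm, with >50% motility inhibition counted as active. EC50 from 2-fold serial dilutions, 200 to 0.2 µM.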
# Haemonchus contortus [3] = assay: In vitro anthelmintic activity against Haemonchus contortus after 24 hr of incubation using larval mobility assay; how it was run: as §2
# Haemonchus contortus [4] = assay: In vitro anthelmintic activity against Haemonchus contortus after 2 hr of incubation using larval mobility assay; NA denotes <50% inhibition of mortality at 100 ppm; how it was run: as §1
Structure (SMILES),EC50 (Haemonchus contortus [1]),EC50 (Haemonchus contortus [2]) [µM],EC50 (Haemonchus contortus [3]) [µM],EC50 (Haemonchus contortus [4])
N#Cc1cscc1-c1ccc(F)cc1,Not Active,,,
CCOc1scc(-c2ccc(F)cc2)c1C#N,Not Active,,,
CCSc1nc(-c2ccccc2)cs1,,> 200,32,
CSc1ccc(-c2ccc(F)cc2)cc1,Not Active,,,
CCSc1cc(-c2ccccc2)cs1,Not Active,,,
CCSc1cc(-c2cccs2)cs1,,> 200,161,
CS(=O)(=O)c1scc(-c2ccc(F)cc2)c1C#N,Not Active,,,
CCSc1cc(-c2ccc([N+](=O)[O-])cc2)cs1,,193,15,
CC(=O)c1cc(-c2ccc(F)cc2)cs1,Not Active,,,
CCSc1cc(-c2ccc(F)cc2)cs1,,> 200,12,
CNc1nc(-c2ccccc2)cs1,,46,65,
CSc1cc(-c2ccc(F)cc2)co1,Not Active,,,
CCSc1cc(-c2cccnc2)cs1,,46,33,
CSc1nc(-c2ccc(F)cc2)c[nH]1,Not Active,,,
CCNc1nc(-c2ccccc2)cs1,,162,102,
CSc1cc(-c2ccc(F)cc2)cs1,,> 200,68,
CCSc1c(C#N)c(-c2ccc(F)cc2)cn1C,Not Active,,,Not Active

Structure (SMILES),EC50 (Haemonchus contortus [1]),EC50 (Haemonchus contortus [2]) [µM],EC50 (Haemonchus contortus [3]) [µM],EC50 (Haemonchus contortus [4])
N#Cc1c(-c2ccc(F)cc2)csc1N,Not Active,,,
CSc1scc(-c2ccc(F)cc2)c1Br,,> 200,17,
CCSc1cc(-c2ccc(F)c(F)c2)cs1,,> 200,80,
CSc1nc(-c2ccc(F)cc2)cn1C,Not Active,,,
CSc1scc(-c2ccc(F)cc2)c1C#N,,> 200,28,
CSc1ccc(-c2ccc(F)cc2)cc1C#N,Not Active,,,
CCc1cc(-c2ccc(F)cc2)cs1,Not Active,,,
CCSc1scc(-c2ccc(F)cc2)c1C#N,,> 200,6,
CNc1scc(-c2ccc(F)cc2)c1C#N,Not Active,,,
CCSc1cc(-c2cccc(C#N)c2)cs1,,> 200,189,
CSc1scc(-c2ccc(F)cc2)c1[N+](=O)[O-],Not Active,,,
CSc1c(C#N)c(-c2ccc(F)cc2)cn1C,,> 200,175,
CSc1cccc(-c2ccc(F)cc2)c1,Not Active,,,
c1ccc([C@H]2CN3CCSC3=N2)cc1 [LEVAMISOLE],,18,15,
CSc1nc(-c2ccccc2)cs1,,82,190,
CNc1nc(-c2ccc(F)cc2)cs1,,98,64,
